Results as given in PMC10913540 (Journal of medicinal chemistry, 2021).

Key:
X = X (Homo sapiens, UniProt P28074); experiment: In vitro proteasome activity assay, purified human 20S proteasome, Ac-WLA-AMC; type: biochemical
LMP2 [1] = biological target: LMP2 (Mus musculus, UniProt P28076); experiment: LMP2 activity in brain homogenates after single intravenous dosing; type: in vivo; conditions: ICR mice, single intravenous dosing 10 mg/kg, 1-hour post-dosing
IL-1α [2] = experiment: Serum IL-1α levels in Tg2576 mice; type: in vivo, mouse; conditions: 10 mg/kg twice weekly for 3 weeks, vs vehicle
Method in brief: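 Serum from 9-month-old Tg2576 mice (dosed or vehicle) diluted 1:5, then incubated with IL-1α standards (seven serial twofold dilutions) on capture-antibody-coated plates for 2 h at room temperature. Five washes, detection antibody 1 h, avidin-HRP 30 min, five washes, substrate, stop with 2N H2SO4. Absorbance read at 450 nm; n=3.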

[3] = In vitro metabolic stability in mouse whole blood; type: in vitro ADME; conditions: ICR mice, 1 μM, 0, 10 and 30 min, compared with YU102
Method in brief: (§1)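 Matrices came from male 7-week-old ICR mice: whole blood with 25 IU/mL heparin, and liver homogenised in ice-cold PBS (2.5 mL/g). After pre-incubation at 37 °C, test compound was added to 1 μM final. Sampling was at 0, 10 and 30 min for blood and 0, 10 and 20 min for liver. […] Remaining drug was measured by LC-MS/MS.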

IL-1α [4] = experiment: IL-1α release by LPS-activated BV-2 cells; type: cell-based, murine; conditions: LPS 1 μg/mL
Method in brief: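 BV-2 microglia were stimulated with LPS (1 μg/mL). IL-1α in the culture supernatants was measured by sandwich ELISA. Supernatants and standards (seven serial twofold dilutions) sat overnight at 4 °C on capture-antibody plates, then went through detection antibody (1 h), avidin-HRP (30 min), substrate, and a 2N H2SO4 stop. A450 was read. Three technical replicates, SD shown.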

[5] = In vitro metabolic stability in mouse liver homogenates; type: in vitro ADME; conditions: ICR mice, 1 μM, 0, 10 and 20 min, compared with YU102
Method in brief: as §1

[6] = Observation of overt toxicity during treatment; type: in vivo; conditions: Tg2576 or non-transgenic ICR mice during the test period
[7] = system: retinal pigment epithelium (RPE); experiment: RPE flat mounts, anti-β-catenin immunostaining; type: in vivo, mouse
Method in brief: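 After behaviour testing, eyes from treated Tg2576 mice and from age-matched non-transgenic ICR mice were fixed in 4% paraformaldehyde (1 h, RT). Eyecups were dissected, retina removed, and RPE sheets permeabilised (0.2% Triton X-100, 15 min) and blocked (3% BSA, 1 h). Sheets were stained with anti-β-catenin (1:100, overnight 4 °C), then Alexa 555 secondary (1:1000, 2 h RT), and imaged by confocal microscopy. Images are representative of 3 independent replicates.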

ABCG2 = biological target: T1, ABCG2 (Homo sapiens, UniProt Q9UNQ0); experiment: ABCG2 interaction assay; type: cell-based; conditions: MDCKII/ABCG2 cells, PhA 1 μM; DB-60 (20) 2 or 5 μM, Ko143 0.2 μM
T1 sequence (Q9UNQ0 1-655): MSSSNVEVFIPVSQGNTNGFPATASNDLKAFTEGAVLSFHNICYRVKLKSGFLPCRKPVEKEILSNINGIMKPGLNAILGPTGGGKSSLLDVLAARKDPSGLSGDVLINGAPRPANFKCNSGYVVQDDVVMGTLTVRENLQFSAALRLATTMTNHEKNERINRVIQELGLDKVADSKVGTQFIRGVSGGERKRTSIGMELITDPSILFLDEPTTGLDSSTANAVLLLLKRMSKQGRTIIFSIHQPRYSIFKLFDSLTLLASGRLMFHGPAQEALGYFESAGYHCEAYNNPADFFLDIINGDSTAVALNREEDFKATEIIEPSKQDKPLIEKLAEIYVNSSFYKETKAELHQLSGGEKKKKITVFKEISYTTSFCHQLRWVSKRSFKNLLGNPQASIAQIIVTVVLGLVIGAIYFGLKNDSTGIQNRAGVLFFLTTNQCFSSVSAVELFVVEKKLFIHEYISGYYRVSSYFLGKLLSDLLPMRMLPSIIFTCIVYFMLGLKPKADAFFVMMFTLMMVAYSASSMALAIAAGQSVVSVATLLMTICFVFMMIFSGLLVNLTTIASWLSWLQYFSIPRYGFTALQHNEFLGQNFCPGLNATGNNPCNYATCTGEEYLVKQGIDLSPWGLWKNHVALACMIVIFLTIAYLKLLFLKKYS

LMP7 = LMP7 (Homo sapiens, UniProt P28062); experiment: In-cellulo LMP7 inhibition in RPMI-8226/ABCB1 vs parental RPMI-8226 cells; type: cell-based; conditions: Supple. Table S1
Method in brief: (§2)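 Lysates (14,000 g, 20 min, 4 °C; 5 μg protein) in 20 mM Tris-HCl, 0.5 mM EDTA, 0.035% SDS, pH 8.0, received Ac-PAL-AMC (LMP2) or Ac-ANW-AMC (LMP7), each at 100 μM. Fluorescence (ex 360/em 460 nm) was read every minute for 1 h. IC50s were compared between lines.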

Tg2576 mice = experiment: Morris water maze, probe trial and passive avoidance in Tg2576 mice; type: in vivo, mouse; conditions: 10 mg/kg twice weekly for 3 weeks
Method in brief: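 Tg2576 mice (9-month-old, acclimatised one month) were injected with 10 mg/kg twice weekly for 3 weeks. Morris water maze training ran on days 1–5: hidden platform 1–1.5 cm below 25 ± 1 °C water, three 60-s trials daily from randomised starts. The probe trial on day 6 tracked swimming for 60 s and recorded time in the former platform quadrant by video. Student's t-test, n=5.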

LMP2 [8] = biological target: T2, LMP2 (Homo sapiens, UniProt P28065); experiment: In-cellulo LMP2 inhibition in RPMI-8226/ABCB1 vs parental RPMI-8226 cells; type: cell-based; conditions: either cell line
Method in brief: as §2

LMP2 [9] = biological target: T2, LMP2; experiment: In vitro proteasome activity assay, purified human 20S proteasome, Ac-PAL-AMC; type: biochemical; conditions: P3-proline substitution of 21, purified proteasome

SMILES | IC50 (X) [µM] | LMP2 inhibitory potency compared with 21 (LMP2 [9]) | also measured
C[C@]1(C(=O)[C@H](Cc2ccccc2)NC(=O)[C@@H]2COCCCCCC(=O)N3CCC[C@H]3C(=O)N2)CO1 [compound 25, (3S,15aS)-N-((S)-1-((R)-2-Methyloxiran-2-yl)-1-oxo-3-phenylpropan-2-yl)-1,11-dioxotetradecahydropyrrolo[2,1-f][1]oxa[4,7]diazacyclotridecine-3-carboxamide] | > 10 | – | –
C[C@]1(C(=O)[C@H](Cc2ccccc2)NC(=O)[C@@H]2Cc3ccc(cc3)OCCCCCCCC(=O)N3CCC[C@H]3C(=O)N2)CO1 [compound 20, (1^2S,4S)-N-((S)-1-((R)-2-Methyloxiran-2-yl)-1-oxo-3-phenylpropan-2-yl)-2,15-dioxo-7-oxa-3-aza-1(2,1)-pyrrolidina-6(1,4)-benzenacyclopentadecaphane-4-carboxamide] | – | – | inhibition of LMP2 activity in brain homogenates (LMP2 [1]): no appreciable inhibition of the LMP2 activity; serum levels of IL-1α (IL-1α [2]): lower in Tg2576 mice receiving DB-60 (20) treatment than the control mice; metabolic stability in whole blood [3]: greater metabolic stability than YU102; release of IL-1α by LPS-activated microglial BV-2 cells (IL-1α [4]): decreased the release of IL-1α; stability in liver homogenates [5]: superior to YU102; overt toxicity [6]: No sign of overt toxicity; RPE structure in Tg2576 mice ([7]; Tg2576 mice after behavior tests, anti-β-catenin staining): displayed the orderly structure; RPE structural integrity in non-transgenic ICR mice ([7]; age-matching non-transgenic ICR mice treated with DB-60 (20)): not affected; inhibition of the ABCG2-mediated efflux of PhA (cellular accumulation of PhA) (ABCG2): no inhibition of the ABCG2-mediated efflux of PhA; fold decrease of LMP7 inhibition, RPMI-8226/ABCB1 vs parental RPMI-8226 (LMP7): ~ 2 fold; probe trial: percentage of time spent in the target quadrant (Tg2576 mice; day 6, vs control): higher than control mice; passive avoidance test: step-through latency (Tg2576 mice; days 7-8, vs control): performed better in a fear-aggravated test (passive avoidance) than control mice
CC(C)C[C@H](NC(=O)[C@@H]1COCCCCCC(=O)NCC(=O)N2CCC[C@H]2C(=O)N1)C(=O)[C@@]1(C)CO1 [compound 26, (3S,18aS)-N-((S)-4-Methyl-1-((R)-2-methyloxiran-2-yl)-1-oxopentan-2-yl)-1,11,14-trioxohexadecahydro-6H-pyrrolo[2,1-f][1]oxa[4,7,10]triazacyclohexadecine-3-carboxamide] | > 10 | – | LMP2 inhibition in RPMI-8226/ABCB1 and parental RPMI-8226 cells (LMP2 [8]): no LMP2 inhibition in either cell line
CC(C)C[C@H](NC(=O)[C@@H]1COCCCCCC(=O)N2C[C@H](F)C[C@H]2C(=O)N1)C(=O)[C@@]1(C)CO1 [compound 32, (3S,14S,15aS)-14-Fluoro-N-((S)-4-methyl-1-((R)-2-methyloxiran-2-yl)-1-oxopentan-2-yl)-1,11-dioxotetradecahydropyrrolo[2,1-f][1]oxa[4,7]diazacyclotridecine-3-carboxamide] | > 10 | substantial decrease in the LMP2 inhibitory potency | –
CC(C)C[C@H](NC(=O)[C@@H]1Cc2ccc(cc2)OCCCCCCC(=O)N2CCC[C@H]2C(=O)N1)C(=O)[C@@]1(C)CO1 [compound 16, (1^2S,4S)-N-((S)-4-Methyl-1-((R)-2-methyloxiran-2-yl)-1-oxopentan-2-yl)-2,14-dioxo-7-oxa-3-aza-1(2,1)-pyrrolidina-6(1,4)-benzenacyclotetradecaphane-4-carboxamide] | > 10 | – | –
CC(C)C[C@H](NC(=O)[C@@H]1COCCCCCC(=O)N2CC[C@H]2C(=O)N1)C(=O)[C@@]1(C)CO1 [compound 35, (10S,13S)-N-((S)-4-Methyl-1-((R)-2-methyloxiran-2-yl)-1-oxopentan-2-yl)-2,12-dioxo-8-oxa-1,11-diazabicyclo[11.2.0]pentadecane-10-carboxamide] | > 10 | LMP2 inhibitory potency similar to 21 | –
CC(C)C[C@H](NC(=O)[C@@H]1COCCCCCC(=O)N2CCC[C@@]2(C)C(=O)N1)C(=O)[C@@]1(C)CO1 [compound 34, (3S,15aS)-15a-Methyl-N-((S)-4-methyl-1-((R)-2-methyloxiran-2-yl)-1-oxopentan-2-yl)-1,11-dioxotetradecahydropyrrolo[2,1-f][1]oxa[4,7]diazacyclotridecine-3-carboxamide] | > 10 | substantial decrease in the LMP2 inhibitory potency | –
CC(C)C[C@H](NC(=O)[C@@H]1COCCCCCCC(=O)NCC(=O)N2CCC[C@H]2C(=O)N1)C(=O)[C@@]1(C)CO1 [compound 27, (3S,19aS)-N-((S)-4-Methyl-1-((R)-2-methyloxiran-2-yl)-1-oxopentan-2-yl)-1,12,15-trioxooctadecahydropyrrolo[2,1-f][1]oxa[4,7,10]triazacycloheptadecine-3-carboxamide] | > 10 | – | LMP2 inhibition in RPMI-8226/ABCB1 and parental RPMI-8226 cells (LMP2 [8]): no LMP2 inhibition in either cell line
CC(C)C[C@H](NC(=O)[C@@H]1COCCCCCC(=O)N2CCCC[C@H]2C(=O)N1)C(=O)[C@@]1(C)CO1 [compound 36, (3S,16aS)-N-((S)-4-Methyl-1-((R)-2-methyloxiran-2-yl)-1-oxopentan-2-yl)-1,11-dioxotetradecahydro-2H-pyrido[2,1-f][1]oxa[4,7]diazacyclotridecine-3-carboxamide] | > 10 | substantial decrease in the LMP2 inhibitory potency | –
CC(C)C[C@H](NC(=O)[C@@H]1COCCCCCC(=O)N2CC(F)(F)C[C@H]2C(=O)N1)C(=O)[C@@]1(C)CO1 [compound 33, (3S,15aS)-14,14-Difluoro-N-((S)-4-methyl-1-((R)-2-methyloxiran-2-yl)-1-oxopentan-2-yl)-1,11-dioxotetradecahydropyrrolo[2,1-f][1]oxa[4,7]diazacyclotridecine-3-carboxamide] | > 10 | LMP2 inhibitory potency similar to 21 | –
